OX1R antag-1 – blocks the human orexin 1 receptor; CHO/OX1R cells, Fluo-8 calcium fluorescence, orexin A; inhibition, % at 5 µM; 330,000 tested, 0.43% active; AID 434989;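 active means inhibition above its plate's threshold, mean inhibition of all tested compounds on the plate plus 3 SD, cut at about 37% in these data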
TRPML3 agonist – human mucolipin-3 channel agonism. activation, % at 3 µM. 220,000 tested, 0.29% active. HEK293 TRPML3-YFP, Fluo-8 calcium fluorescence; 100% = the carbachol control signal. AID 1448;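 active means activation above its plate's cutoff, the mean activation of the plate's test wells plus 3 SD, cut at about 12% in these data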
Target sequence (Q8TDD5 whole entry, looked up): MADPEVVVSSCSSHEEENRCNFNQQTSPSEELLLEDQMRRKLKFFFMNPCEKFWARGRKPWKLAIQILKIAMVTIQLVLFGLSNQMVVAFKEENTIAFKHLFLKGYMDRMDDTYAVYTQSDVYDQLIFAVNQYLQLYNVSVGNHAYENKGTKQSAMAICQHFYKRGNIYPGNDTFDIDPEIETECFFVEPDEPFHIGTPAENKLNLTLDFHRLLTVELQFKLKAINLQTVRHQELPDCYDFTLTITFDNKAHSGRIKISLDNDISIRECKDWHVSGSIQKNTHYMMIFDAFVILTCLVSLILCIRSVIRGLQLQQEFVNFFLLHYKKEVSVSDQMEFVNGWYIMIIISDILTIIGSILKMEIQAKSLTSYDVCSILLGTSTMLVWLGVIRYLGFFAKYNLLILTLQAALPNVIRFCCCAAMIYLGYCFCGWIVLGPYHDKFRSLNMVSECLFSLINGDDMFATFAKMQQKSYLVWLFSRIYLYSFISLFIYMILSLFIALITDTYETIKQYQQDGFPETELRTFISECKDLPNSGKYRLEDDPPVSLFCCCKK
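Test system: TRPML3-YFP stable HEK293 cells. Doses: single point at 3 µM. Incubation: dye loading 1 h 37 °C then 30 min ambient, 125 s read. Signal: Fluo-8 calcium dye fluorescence, ex 470-495, em 515-575 nm. Measure: percent activation from peak-to-basal fluorescence ratio, scaled between DMSO and carbachol.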
TRPN1 ag – agonists of zebrafish TRPN1 channel | HEK293 zebrafish TRPN1-YFP, Fluo-8 calcium fluorescence; 100% = response to 87 µM carbachol | activation, % at 3 µM | 220,000 tested, 0.18% active | AID 1424;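 active means activation above its plate's cutoff, the mean activation of test wells on that plate plus 3 SD, cut at about 19% in these data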
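System: zebrafish TRPN1-YFP in HEK293 cells / Dosing: 3 µM single point / Timing: dye loading 1 h at 37 °C, then 30 min room temperature / Signal: Fluo-8 calcium fluorescence, excitation 470-495 nm, emission 515-575 nm / Read-out basis: percent activation from peak over basal fluorescence ratio, control-normalized / Control set: high carbachol 87 µM, low DMSO alone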
CHO parental Ca – counter-screen: ATP calcium response change in parental CHO cells; parental CHO-K1, ATP-induced calcium, Fluo-8 fluorescence; inhibition, % at 5.6 µM; 330,000 tested, 0.63% active; AID 463079;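 active means inhibition above that plate's mean sample inhibition plus 3 SD, cut at about 26% in these data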
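Assay system – parental CHO cells · Reagent – ATP stimulus · Detection – intracellular calcium via Fluo-8 no-wash fluorescent dye · Evaluation – percent inhibition of ATP-evoked calcium rise, normalized to controls · Controls – ATP wells versus no-ATP DMSO wells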
OX1R antag-2 – antagonists of human orexin 1 receptor (OX1R); O43613; OX1R-expressing cells, FRET antagonist read-out; inhibition, % at 6.6 µM; 330,000 tested, 1.8% active; AID 485270; in the data active means inhibition mostly above about 38%, no sharp cut-off; inactive means mostly below about 40%
OX1R Fluo8 conf – confirmation of human orexin 1 receptor antagonists; shares compounds with OX1R antag-1; CHO/OX1R cells, orexin A calcium Fluo-8 fluorescence; inhibition, % at 5 µM; 1,100 tested, 38% active; in the data active means inhibition above about 29%
CHO Ca triplic – signal in parental CHO cells, OX1R antagonist counter-screen; shares compounds with OX1R antag-1; 1,100 tested, 9.3% active; AID 492965; parental CHO-K1, ATP-induced calcium, Fluo-8 fluorescence; inhibition, % at 5.6 µM;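 active means inhibition above a per-plate limit, the mean inhibition of that plate's test compounds plus 3 SD, cut at about 25% in these data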
OX1R HTRF confirm – OX1R (human) antagonism, HTRF confirmed; shares compounds with OX1R antag-2; OX1R-expressing cells, HTRF antagonist assay; inhibition, % at 6.6 µM; 1,800 tested, 49% active; AID 492964; in the data active means inhibition above about 55%;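 further: CHO cells expressing OX1R stimulated with orexin A at about EC80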
CHO-K1 HTRF cnt – counter-screen for OX1R antagonists: effect in parental CHO-K1 cells; shares compounds with OX1R antag-2; HTRF counterscreen; inhibition, % at 6.6 µM; 1,800 tested, 48% active; AID 493232; in the data active means inhibition above about 17%
Numbers stand for hits; – = inactive; · = no result given. Hits are enriched below; roughly 2.5% of the tested compounds scored in any of these assays.

SMILES | OX1R antag-1 | TRPML3 agonist | TRPN1 ag | CHO parental Ca | OX1R antag-2 | OX1R HTRF confirm | CHO-K1 HTRF cnt | others
CCC(C)N=Cc1c(Nc2ccccc2)nc2c(C)cccn2c1=O (stereo not given) | – | – | – | – | – | · | ·
CC(C)(C)[C@@H]1COC(=O)[C@H](Cc2ccc(F)cc2)C/C=C\C[C@@H](CC(=O)N(CCO)Cc2ccccc2)C(=O)N1 | – | · | · | – | 67 | 72 | – | OX1R Fluo8 conf=–;CHO Ca triplic=–
COCCn1c(=O)[nH]c2cc(C(=O)N3CCN(c4cccc(Cl)c4)CC3)ccc2c1=O | – | · | · | – | – | · | · | OX1R Fluo8 conf=–;CHO Ca triplic=–
CCC(=O)NC(C)c1cc(Cl)c2ccccc2c1O (stereo not given) | – | · | · | – | – | · | ·
O=C(CSc1ncn[nH]1)Nc1c(Br)cc([N+](=O)[O-])cc1Br | – | – | – | – | 96 | – | 45
COc1ccc(/C=C/C(=O)OCC(=O)c2c(C)[nH]c3ccccc23)cc1OC | 49 | – | – | – | 76 | 80 | – | OX1R Fluo8 conf=44;CHO Ca triplic=–
COc1cccc(-c2cc3nc(-c4ccccc4)cc(N4CCC5(CC4)OCCO5)n3n2)c1 | 46 | – | – | – | 43 | – | – | OX1R Fluo8 conf=–;CHO Ca triplic=–
COc1ccc(NC(=O)COC(=O)C2CC2)c(OC)c1 | – | · | · | – | – | · | ·
Cc1ccc(Nc2nc(-c3cccnc3)nc3ccccc23)cc1 | – | – | – | – | – | · | ·
Cc1ccc(-c2noc(CCC(=O)NCCCN3CCN(c4ccc(F)cc4)CC3)n2)cc1 | – | – | – | – | – | · | ·
CN(C)S(=O)(=O)N1CCCC(C(=O)c2ccc(-c3ccccc3)c(F)c2)C1 (stereo not given) | – | – | – | – | – | · | · | OX1R Fluo8 conf=–;CHO Ca triplic=–
O=C(NCc1cccs1)C1CCCN1C(=O)Nc1ccccc1Cl (stereo not given) | – | · | · | – | – | · | ·
O=C(CCCN1C(=O)/C(=C\c2ccco2)SC1=S)Nc1ccc2ccccc2c1 | 45 | – | – | – | 85 | 89 | – | OX1R Fluo8 conf=42;CHO Ca triplic=–
COc1ccc(CCNC(=O)COc2ccc(-c3ccc(C)cc3)cc2)cc1OC | 70 | – | – | – | 66 | 76 | – | OX1R Fluo8 conf=–;CHO Ca triplic=–
Cc1ccnc(NC(=O)c2oc3ccccc3c2C)c1 | 51 | · | · | – | 96 | 91 | – | OX1R Fluo8 conf=49;CHO Ca triplic=–
CC(C)c1c(C(=O)N/N=C/c2cccc(OCc3ccc(F)cc3)c2)nnn1-c1nonc1N | – | · | · | – | – | · | ·
Cc1ccc(NC2CCCN(C(=O)c3cccc(-c4ncc[nH]4)c3)C2)cc1C (stereo not given) | – | · | · | – | 93 | 92 | – | OX1R Fluo8 conf=65;CHO Ca triplic=–
CCOc1ccccc1NC(=O)c1ccccc1-c1nc(-c2ccccc2OC)no1 | 45 | – | – | – | 87 | – | – | OX1R Fluo8 conf=–;CHO Ca triplic=–
COc1ccc(Cl)cc1NC(=S)NCCC(c1ccccc1)c1ccccc1 | – | – | – | – | – | · | ·
COc1cc(C(=O)O)nc2ccc([N+](=O)[O-])cc12 | – | – | – | – | 88.1 | 60.3 | 98.4
O=C(Nc1ccc(N2CCOCC2)cc1)c1ccc([N+](=O)[O-])o1 | – | · | · | – | 95 | – | –
Cc1cccc(NC(=O)/C(C#N)=C\c2cn(CC(=O)O)c3ccccc23)c1 | – | – | – | – | 83 | 78 | – | OX1R Fluo8 conf=37;CHO Ca triplic=–
O=C1C=CN2CCCCC2CC1 (stereo not given) | – | · | · | – | – | · | ·
Cc1ccc(NC(=O)CCCC2CCCCC2)c(O)c1 | – | · | · | – | – | · | ·
CN1CCC/C1=C/C=C1\SC(=S)NC1=O | – | – | – | – | 80 | – | 98 | OX1R Fluo8 conf=33;CHO Ca triplic=32
CCOc1ccccc1C(=O)Nc1cc(OC)ccc1OC | 61 | – | – | – | 68 | 89 | – | OX1R Fluo8 conf=–;CHO Ca triplic=–
CN1CCCN(S(=O)(=O)c2ccc(O)c(C(=O)O)c2)CC1 | – | · | · | – | – | · | ·
COc1ccc(CNc2nc(SCC(=O)NCc3ccco3)nc3ccccc23)cc1 | – | – | – | – | 79 | – | –
CN(C)CCCNC(=O)c1cc(C(=O)c2c(Cl)cccc2Cl)c[nH]1 | – | · | · | – | – | · | ·
O=C(Nc1ncn[nH]1)c1ccc(Cl)c(S(=O)(=O)N2CCCCCC2)c1 | – | – | – | – | – | · | · | OX1R Fluo8 conf=–;CHO Ca triplic=–

Screening data (PubChem)
